pIC50, pKd: −log10 of the molar value.
Legend:
[1] = system: transcriptional activity of STAT3; assay: STAT3-luciferase reporter assay; format: cell-based, human; details: Homo sapiens, MOLM16, 24 h, read-out: IC50, transcriptional activity of STAT3
[2] = system: STAT proteins in MOLM-16 and SU-DHL-1 tumors; assay: Multiplexed quantitative proteomics in xenograft tumors; format: in vivo, mice; details: 25 mg/kg i.v., 6 hr
[3] = Body weight and signs of toxicity in efficacy experiments; format: in vivo, mice; details: all efficacy experiments
How it was run: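 Animal weights and signs of toxicity were recorded 2–3 times per week in NOD/SCID female mice with subcutaneous xenografts. Mice received test compound or vehicle (10% PEG400 + 90% PBS) on the indicated schedules.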

[4] = system: ~5500 proteins quantified in each cell line; assay: Multiplexed quantitative proteomics in cell lines; format: cell-based, human; details: 10 μM, 2.5 hr, three cell lines, p≤0.05
How it was run: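 Cells were exposed to test compound, then analysed by multiplexed quantitative proteomics. Significance was assessed by Student's t-test.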

SUP-M2 tumor = assay: SUP-M2 xenograft efficacy; format: in vivo, mice
How it was run: (§1)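 NOD/SCID female mice were injected subcutaneously in 5 mg/ml Matrigel with MOLM-16 (3 × 10^6), SU-DHL-1 (1 × 10^7) or SUP-M2 (1 × 10^7) cells. At about 150 mm3, mice were size-matched and randomised. Test compound or vehicle (10% PEG400 + 90% PBS) was given on the indicated schedules. Tumours were measured 2–3 times weekly, with volume = length×width²/2. TGI was calculated from group medians.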

STAT5B = STAT5B (Homo sapiens, UniProt P51692); assay: Bio-Layer Interferometry binding, STAT5B
STAT5B, sequence (P51692 138-710): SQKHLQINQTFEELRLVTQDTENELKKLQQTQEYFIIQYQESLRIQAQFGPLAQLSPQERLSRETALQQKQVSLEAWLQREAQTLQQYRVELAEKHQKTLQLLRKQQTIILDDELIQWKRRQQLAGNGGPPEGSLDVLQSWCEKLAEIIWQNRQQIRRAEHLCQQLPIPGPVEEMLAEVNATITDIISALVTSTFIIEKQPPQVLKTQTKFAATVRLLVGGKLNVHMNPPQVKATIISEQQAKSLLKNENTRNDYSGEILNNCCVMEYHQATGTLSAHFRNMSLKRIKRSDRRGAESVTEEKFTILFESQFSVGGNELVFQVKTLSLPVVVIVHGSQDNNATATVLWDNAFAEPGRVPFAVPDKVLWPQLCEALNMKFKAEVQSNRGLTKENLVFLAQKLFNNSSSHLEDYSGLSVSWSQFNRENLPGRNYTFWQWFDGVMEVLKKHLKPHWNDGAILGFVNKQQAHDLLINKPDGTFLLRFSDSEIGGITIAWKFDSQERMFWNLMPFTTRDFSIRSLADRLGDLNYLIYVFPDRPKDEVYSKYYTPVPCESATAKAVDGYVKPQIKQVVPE
How it was run: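 Purified recombinant human STAT proteins were biotinylated, then direct binding of the test compound was measured by Bio-Layer Interferometry to give Kd.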

mutated STAT3 proteins [5] = target: mutated STAT3 proteins (Homo sapiens, UniProt P40763, Y705F); assay: Degradation of mutated STAT3 proteins in cells; format: cell-based; details: DLD-1/STAT3 Y705F/Y705F cells, 1 μM, 24 hr
mutated STAT3 proteins (Homo sapiens, UniProt P40763, Y705F), sequence (Q96SW2 whole entry): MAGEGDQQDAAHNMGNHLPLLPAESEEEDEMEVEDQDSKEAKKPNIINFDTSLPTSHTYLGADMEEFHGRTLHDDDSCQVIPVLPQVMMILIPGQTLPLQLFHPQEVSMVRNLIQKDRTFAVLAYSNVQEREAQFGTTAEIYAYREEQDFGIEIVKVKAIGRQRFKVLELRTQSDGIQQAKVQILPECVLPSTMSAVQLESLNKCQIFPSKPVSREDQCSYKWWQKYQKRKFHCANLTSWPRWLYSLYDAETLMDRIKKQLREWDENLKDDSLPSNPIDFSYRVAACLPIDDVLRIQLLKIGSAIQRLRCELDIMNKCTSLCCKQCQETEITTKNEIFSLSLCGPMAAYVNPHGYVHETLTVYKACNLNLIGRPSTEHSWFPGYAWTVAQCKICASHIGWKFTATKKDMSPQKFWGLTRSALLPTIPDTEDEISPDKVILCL
mutated STAT3 proteins (Homo sapiens, UniProt P40763, Y705F), sequence (P40763 2-770 Y705F): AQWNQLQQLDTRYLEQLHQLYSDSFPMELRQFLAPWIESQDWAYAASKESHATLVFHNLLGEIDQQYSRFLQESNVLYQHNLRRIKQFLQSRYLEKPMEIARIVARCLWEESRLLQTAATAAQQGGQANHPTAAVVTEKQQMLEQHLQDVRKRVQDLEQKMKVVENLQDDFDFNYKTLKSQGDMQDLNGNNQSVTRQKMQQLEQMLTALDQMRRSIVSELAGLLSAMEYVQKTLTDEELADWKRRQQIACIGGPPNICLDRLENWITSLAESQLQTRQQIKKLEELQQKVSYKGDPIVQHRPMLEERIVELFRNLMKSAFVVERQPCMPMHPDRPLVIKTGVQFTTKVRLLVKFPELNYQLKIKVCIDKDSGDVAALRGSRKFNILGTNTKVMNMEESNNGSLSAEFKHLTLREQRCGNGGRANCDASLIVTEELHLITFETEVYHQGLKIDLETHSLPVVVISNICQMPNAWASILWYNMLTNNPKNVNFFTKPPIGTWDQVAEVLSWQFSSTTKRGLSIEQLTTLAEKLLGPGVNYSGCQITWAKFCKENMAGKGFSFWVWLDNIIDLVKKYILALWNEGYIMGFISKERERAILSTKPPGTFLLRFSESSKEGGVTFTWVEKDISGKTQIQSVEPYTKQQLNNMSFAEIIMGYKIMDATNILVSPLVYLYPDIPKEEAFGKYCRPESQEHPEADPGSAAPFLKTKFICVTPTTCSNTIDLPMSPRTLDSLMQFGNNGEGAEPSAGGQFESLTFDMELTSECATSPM

mutated STAT3 proteins [6] = assay: Degradation of mutated STAT3 proteins in cells; format: cell-based, human
[7] = system: c-Myc; STAT3 Y705 phosphorylation; assay: Immunoblotting of c-Myc and pSTAT3; format: cell-based, human; details: 0.5 μM, 24 hr
How it was run: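 Treated cells were lysed in cell lysis buffer, resolved by SDS-PAGE, transferred to PVDF and probed by immunoblotting.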

STAT3 target genes [8] = assay: qRT-PCR of STAT3 target genes in MOLM-16 cells; format: cell-based, human; details: MOLM-16, 1 μM, 8 hr
SU-DHL-1 xenograft = SU-DHL-1 xenograft efficacy; format: in vivo, mice
How it was run: as §1

[9] = system: leukemia and lymphoma cell lines; assay: 4-day CellTiter Glo cell viability assay, leukemia and lymphoma cell line panel; format: cell-based, human
mouse STAT3 protein = mouse STAT3 protein (Mus musculus, UniProt P42227); assay: Pharmacodynamics in mouse tissues; format: in vivo, CD-1 mice; details: single dose 100 mg/kg i.v.
mouse STAT3 protein, sequence (P42227 whole entry): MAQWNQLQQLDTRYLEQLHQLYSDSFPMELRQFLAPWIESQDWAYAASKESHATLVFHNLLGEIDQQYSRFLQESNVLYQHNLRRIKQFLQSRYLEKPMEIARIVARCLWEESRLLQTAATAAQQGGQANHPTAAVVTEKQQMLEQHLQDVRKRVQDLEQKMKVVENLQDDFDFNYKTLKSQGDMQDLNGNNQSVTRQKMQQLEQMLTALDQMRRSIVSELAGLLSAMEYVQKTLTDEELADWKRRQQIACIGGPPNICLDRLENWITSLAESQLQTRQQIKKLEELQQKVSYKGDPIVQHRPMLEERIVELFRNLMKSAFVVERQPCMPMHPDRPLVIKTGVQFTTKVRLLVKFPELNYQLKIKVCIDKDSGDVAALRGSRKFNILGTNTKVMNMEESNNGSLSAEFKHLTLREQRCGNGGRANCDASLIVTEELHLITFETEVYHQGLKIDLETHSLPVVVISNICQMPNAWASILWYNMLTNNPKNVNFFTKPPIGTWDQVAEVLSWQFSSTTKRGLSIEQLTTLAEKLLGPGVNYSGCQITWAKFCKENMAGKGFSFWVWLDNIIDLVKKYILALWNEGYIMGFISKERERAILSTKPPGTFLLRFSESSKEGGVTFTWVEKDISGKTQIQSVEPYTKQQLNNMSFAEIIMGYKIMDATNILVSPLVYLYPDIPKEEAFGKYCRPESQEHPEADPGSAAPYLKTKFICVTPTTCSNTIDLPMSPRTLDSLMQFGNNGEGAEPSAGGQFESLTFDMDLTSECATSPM
How it was run: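 Female outbred CD-1 mice received a single i.v. dose. At set time points, liver, spleen, heart and kidney were collected and analysed by immunoblotting.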

[10] = Toxicity in immune competent mice; format: in vivo, CD-1 female mice
How it was run: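 Female CD-1 mice were given test compound i.v. at 50 or 100 mg/kg, or vehicle (10% PEG400 + 90% PBS), three times weekly for three weeks. Body weight was recorded 2–3 times per week. At the end, blood and major organs were taken for haematology, serum chemistry, organ coefficients and histology.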

[11] = target: DNA binding activity of STAT3 (Homo sapiens, UniProt P40763); assay: STAT3 DNA binding activity assay on nuclear extracts; format: cell-based; details: 1 μM, 8 hr, MOLM-16 and SU-DHL-1
DNA binding activity of STAT3, sequence (P40763 whole entry): as the sequence (P42227 whole entry) above, with D760E counted along it
How it was run: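 Nuclear extraction: cells were swelled 15 min on ice in hypotonic HEPES pH 7.9/10 mM KCl buffer with DTT and phosphatase/protease inhibitors. NP-40 was added (0.5% final), and nuclei were extracted 15 min at 4°C in 0.4 M NaCl HEPES buffer, then cleared at 5,000 × g. ELISA: 5 μg extract was bound 1 hr at room temperature in TransAM STAT ELISA wells. Wells then received STAT antibody (1:1000, 1 hr), HRP secondary (1 hr) and colour development.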

[12] = target: monomeric and dimeric STAT3 protein (Homo sapiens, UniProt P40763); assay: Native electrophoresis and immunoblotting of STAT3 monomer/dimer; format: cell-based; details: MOLM-16, 1 μM, within 5 hr
monomeric and dimeric STAT3 protein, sequence (P40763 whole entry): as the sequence (P42227 whole entry) above, with D760E counted along it

STAT3 target genes [13] = assay: qRT-PCR of STAT3 target genes in MOLM-16 tumors; format: in vivo, SCID mice; details: single dose 25 mg/kg i.v.
How it was run: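 SCID mice with MOLM-16 tumours received vehicle or test compound i.v. Total RNA was isolated from tumour lysates and STAT3 target genes were quantified by qRT-PCR.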

[14] = i.v. 50 and 100 mg/kg, three times a week for three weeks

NC(=O)CC[C@H](NC(=O)[C@@H]1CC[C@@H]2CCN(C(=O)CCCCCC#Cc3cccc4c3CN(C3CCC(=O)NC3=O)C4=O)C[C@H](NC(=O)c3cc4cc(C(F)(F)P(=O)(O)O)ccc4[nH]3)C(=O)N21)C(=O)NC(c1ccccc1)c1ccccc1 (stereo partly drawn) [SD-36, ((2-(((5S,8S,10aR)-8-(((S)-5-amino-1-(benzhydrylamino)-1,5-dioxopentan-2-yl)carbamoyl)-3-(8-(2-(2,6-dioxopiperidin-3-yl)-1-oxoisoindolin-4-yl)oct-7-ynoyl)-6-oxodecahydropyrrolo[1,2-a][1,5]diazocin-5-yl)carbamoyl)-1H-indol-5-yl)difluoromethyl)phosphonic acid]
pIC50 [1]: 8.00
effect on other STAT proteins in tumors [2]: no significant effect on other STAT proteins
weight loss or other signs of toxicity [3]: no significant weight loss
proteome-wide selectivity [4]: STAT3 was the only protein whose level was significantly decreased by ≥2-fold
tumor growth (SUP-M2 tumor; 50 mg/kg three times per week): completely inhibited tumor growth
tumor response (SUP-M2 tumor; 100 mg/kg three times per week, tumor free until day 30): Complete tumor regression
tumors with complete tumor regression (SUP-M2 tumor; 100 mg/kg twice a week for 3 weeks, day 29): 5 out of 7
pKd (STAT5B): < 5.00
degradation of homozygous Y705F mutant STAT3 (mutated STAT3 proteins [5]): effectively degrades
degradation of endogenous D661Y and K658R mutant STAT3 (mutated STAT3 proteins [6]; 1 μM, 24 hr): efficiently degrades
degradation of STAT3 with mutations of Arg609 or Ser611/Ser613 (mutated STAT3 proteins [6]; transfected MDA-MB-231, 1 μM, 16 hr): resistant to degradation
expression of c-Myc [7]: reduced
expression of a set of STAT3 target genes (STAT3 target genes [8]): significantly down-regulated
tumor growth inhibited compared to the vehicle control (SU-DHL-1 xenograft; 50 mg/kg weekly): 50%
tumor response (SU-DHL-1 xenograft; 100 mg/kg on day 1, 3 and 5 per week): complete tumor regression
tumor response (SU-DHL-1 xenograft; 100 mg/kg weekly): rapid and complete tumor regression
tumors completely regressed (SU-DHL-1 xenograft; 100 mg/kg weekly, after 2 doses, by day 12): 7 out of 7
mice with no tumor returning (SU-DHL-1 xenograft; 100 mg/kg weekly, day 122, >100 days after the last dosing): 6 out of 7
tumor growth (SU-DHL-1 xenograft; 25 and 50 mg/kg on day 1, 3 and 5 per week): effectively inhibited tumor growth
tumor volume reduced (SU-DHL-1 xenograft; single dose 100 mg/kg, day 6): 80%
AML cell lines with strong growth-inhibitory activity ([9]; 9 AML cell lines): 1 of 9
lymphoma cell lines with potent activity ([9]; 9 lymphoma cell lines): 5 of 9
mouse STAT3 protein in liver, spleen, heart and kidney (mouse STAT3 protein): profound and durable depletion
numbers of neutrophils and platelets ([10]; 100 mg/kg, three times a week for three weeks): slightly increased
creatinine, blood urea nitrogen, calcium, albumin and total blood protein ([10]; data not shown): no significant effect
counts of red or white blood cells, lymphocytes, monocytes or eosinophils [10, 14]: no significant changes
systemic toxicity by body weight, organ coefficient and hematology [10, 14]: no obvious systemic toxicity
histology of mouse tissues ([10]; mouse, in vivo): no significant effects
body weight ([10]; reversible one week after withdrawal): moderate body weight gain
DNA binding activity of STAT3 [11]: abolishes
monomeric and dimeric STAT3 protein [12]: completely depletes
expression of a set of STAT3 target genes in tumors (STAT3 target genes [13]): significantly down-regulated

Reference: paper PMC6880868 (Cancer cell, 2019)
